Beta cell apopt = beta cell apoptosis inhibition; INS-1E cytokine-induced death, ATP luminescence, 48 h; percent of positive-control rescue, neutral wells zero; protection from apoptosis, % (concentration not given with the values); 0.8% of 300,000 active; AID 435005;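 active = Every replicate reaches about 75%, or at least half do and their mean reaches it too, limit read from the data; inconclusive = At least half of replicates reach the limit but their mean does not; inactive = Under half of replicates reach the limit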;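 note: 0% = cytokine-treated negative control wells and 100% = positive control rescue; higher means more ATP so stronger rescue from cytokine killing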
T cruzi repl = T. cruzi replication inhibition; 1.4% of 300,000 active; inhibition, % (test concentration not listed); T. cruzi beta-gal in NIH3T3, luminescence, 90 h;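 active = mean inhibition across valid replicates above about 55%, limit read from the data; inconclusive = mean below that limit but half or more replicates reach it; inactive = mean below it, under half of replicates reach it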;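 note: signal also drops with host cell toxicity which is not excluded here; 0% = plate median of DMSO wells and 100% = zero luminescence signal; higher percent means less beta-gal luminescence so fewer parasites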
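Assay system: NIH/3T3 fibroblasts plus reporter T. cruzi. Amount: NIH/3T3 cells, 5,000 per well. Buffer or medium: DMEM, 2% fetal bovine serum. Doses: compound pinned at 50 nL/well, DMSO. Schedule: ≥90 h infection period, 3 h prior cell attachment. Signal: luminescent β-galactosidase signal after 60 min lysis. Read-out: parasite load inhibition, %.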
Mdm2-MdmX inh = disrupts the human Mdm2-MdmX interaction; O15151+Q00987; SaOS-2 split-luciferase Mdm2/MdmX complementation, luminescence; inhibition, % at 8 µM; 3% of 330,000 active;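 active = inhibition of at least 50% at 8 µM in the primary screen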
Target sequence (O15151 whole entry, looked up): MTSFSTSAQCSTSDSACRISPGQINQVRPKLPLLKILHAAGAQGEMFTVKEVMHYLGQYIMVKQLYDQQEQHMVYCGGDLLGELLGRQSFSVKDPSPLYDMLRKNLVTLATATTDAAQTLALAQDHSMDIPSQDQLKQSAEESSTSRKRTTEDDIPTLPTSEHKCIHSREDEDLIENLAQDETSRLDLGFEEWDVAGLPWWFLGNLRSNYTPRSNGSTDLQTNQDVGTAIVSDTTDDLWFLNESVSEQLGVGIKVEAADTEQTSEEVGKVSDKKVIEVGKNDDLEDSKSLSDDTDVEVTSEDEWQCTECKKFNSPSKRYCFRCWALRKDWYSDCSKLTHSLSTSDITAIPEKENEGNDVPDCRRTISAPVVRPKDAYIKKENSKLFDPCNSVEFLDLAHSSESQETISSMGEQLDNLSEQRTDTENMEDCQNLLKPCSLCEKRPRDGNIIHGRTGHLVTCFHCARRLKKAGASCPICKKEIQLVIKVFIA
Target sequence (Q00987 whole entry, looked up): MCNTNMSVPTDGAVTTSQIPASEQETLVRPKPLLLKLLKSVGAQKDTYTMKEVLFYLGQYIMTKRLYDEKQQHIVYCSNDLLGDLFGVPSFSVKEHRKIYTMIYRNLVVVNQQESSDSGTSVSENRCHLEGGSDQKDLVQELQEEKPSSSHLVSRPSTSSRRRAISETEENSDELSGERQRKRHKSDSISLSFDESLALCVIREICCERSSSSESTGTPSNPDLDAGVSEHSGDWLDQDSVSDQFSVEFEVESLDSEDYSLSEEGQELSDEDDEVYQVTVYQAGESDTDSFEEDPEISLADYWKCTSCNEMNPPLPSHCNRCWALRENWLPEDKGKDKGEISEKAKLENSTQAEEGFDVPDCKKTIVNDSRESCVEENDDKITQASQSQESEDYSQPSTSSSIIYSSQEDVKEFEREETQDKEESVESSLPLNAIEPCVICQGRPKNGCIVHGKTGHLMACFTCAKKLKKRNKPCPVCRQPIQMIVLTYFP
L major viab = inhibitors of Leishmania major promastigote growth; AID 1063; Leishmania major promastigotes, resazurin fluorescence viability; 9% of 200,000 active; inhibition, % at 10 µM; in the data active = inhibition above about 50%;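 note: promastigotes grown with compound for 44 hours at 28 °C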
CSC inhib = cancer stem cell inhibition; cancer stem cell-like cells viability, luminescence; inhibition, % at 7.5 µM; 1.1% of 300,000 active; AID 2717; in the data active = inhibition above about 75%; inconclusive = no clear call, values can overlap the other calls; tested in HMLE shEcad cells
SKKanGAS inh = blocks kanamycin growth of S. pyogenes SKKanGAS strain | BacTiter-Glo, 6 h | inhibition, % at 7.5 µM | 1.3% of 300,000 active | AID 1662;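 active = mean replicate score, as percent of positive control median, at least 50; inconclusive = mean below 50 but one replicate at or above 50; inactive = mean and every replicate below 50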;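 note: strain carries kanamycin resistance gene driven by streptokinase promoter and grows in 40 µg/ml kanamycin; loss of luminescence reflects streptokinase promoter inhibition or plain growth inhibition; 0% = median of DMSO wells and 100% = positive control at its reference dose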
Starred values were filed as active, the others as inactive. In the library only some 9.4% were active in any assay of this set; here they are far more common.

N#Cc1cc(-c2ccccc2)nc(Oc2ccc(Cl)cc2)n1 was read as T cruzi repl 25, Mdm2-MdmX inh 37, L major viab 77*, CSC inhib 11 and SKKanGAS inh -10.
`Cc1cccc(N2CCN(C(c3ccncc3)c3nnnn3C(C)(C)C)CC2)c1C` (stereo not given) gave Beta cell apopt -7, T cruzi repl 64*, Mdm2-MdmX inh 22, L major viab 87*, CSC inhib 14 and SKKanGAS inh 0.
`COc1ccc(-c2cn(CCc3c[nH]c4ccccc34)nn2)cc1` gave Beta cell apopt 1, T cruzi repl -9, Mdm2-MdmX inh -15, CSC inhib 96* and SKKanGAS inh -4.
`O=c1c2ccccc2nc2c3ccccc3cnn12` gave Beta cell apopt 7, T cruzi repl 10, Mdm2-MdmX inh -32, L major viab 8, CSC inhib -4 and SKKanGAS inh 5.
Screening COc1ccc(NC(=O)CCCc2nc3ccccc3c(=O)[nH]2)cc1Cl returned Beta cell apopt -8, Mdm2-MdmX inh 25 and CSC inhib 3.
`COc1cc(C)c(Cl)cc1S(=O)(=O)n1cnc(C)c1` gave Beta cell apopt -4, T cruzi repl 1, Mdm2-MdmX inh -2, L major viab 89*, CSC inhib 20 and SKKanGAS inh -1.
For COc1cc(OC)cc(-c2n[nH]c(=S)n2-c2ccc3c(c2)OCCO3)c1 the results were Beta cell apopt -7, T cruzi repl 0, Mdm2-MdmX inh -37, L major viab 71*, CSC inhib -2 and SKKanGAS inh -4.
`Cc1ccc(/C(N)=N/OC(=O)c2ccc3c(c2)OCO3)cc1` gave Beta cell apopt 1, T cruzi repl 10, Mdm2-MdmX inh 36, L major viab 51*, CSC inhib -2 and SKKanGAS inh -1.
`CN(C)CCN(C(=O)c1ccc(S(=O)(=O)N2CCc3ccccc32)cc1)c1nc2ccc(F)cc2s1` gave Beta cell apopt 8, T cruzi repl 63*, Mdm2-MdmX inh -7, CSC inhib 3 and SKKanGAS inh 9.
`CC(=O)c1ccc(N2CCN(C(=O)c3cc(S(=O)(=O)N4CCOCC4)ccc3C)CC2)cc1` gave Beta cell apopt 0, Mdm2-MdmX inh 21 and CSC inhib -18.
For O=C(Nc1ccc(S(=O)(=O)N2CCc3ccccc32)cc1)c1ccc2c(c1)OCO2 the results were T cruzi repl 57*, Mdm2-MdmX inh 10, L major viab 19, CSC inhib 11 and SKKanGAS inh 26.
Screening N#CCC(=O)Nc1sc2c(c1C(N)=O)CCCC2 returned T cruzi repl -1, Mdm2-MdmX inh 15, L major viab 1, CSC inhib -2 and SKKanGAS inh -1.
`Cc1cc(S(=O)(=O)N2CCCCC2CCNC(=O)C(=O)NCC2CCCO2)ccc1F` (stereo not given) gave Beta cell apopt 7, T cruzi repl 0, Mdm2-MdmX inh -2, CSC inhib -11 and SKKanGAS inh -5.
For CN(C)c1ccc(N/C=C/C(=O)c2ccc(F)cc2)cc1 the results were Beta cell apopt 10, T cruzi repl 60*, Mdm2-MdmX inh -110, L major viab 18, CSC inhib 47 and SKKanGAS inh -4.
`CCC(C)(C)n1nnnc1C(c1ccc(C)cc1)N(Cc1ccco1)Cc1cccs1` (stereo not given) gave Beta cell apopt 14, T cruzi repl 55*, Mdm2-MdmX inh 26, L major viab 18, CSC inhib 33 and SKKanGAS inh -2.
For CCN(CC)CCNC(=O)c1ccc(NC(=O)c2ccc(S(=O)(=O)N3CCCCCC3)cc2)cc1 the results were Beta cell apopt 2, T cruzi repl 5, Mdm2-MdmX inh 8 and SKKanGAS inh 5.
Screening COc1cc(/C=N/NC(=O)CN2CCCCC2)ccc1OCc1ccc(Br)cc1 returned Beta cell apopt -1, T cruzi repl -11, Mdm2-MdmX inh -233, L major viab 94*, CSC inhib 4 and SKKanGAS inh -3.
For Cc1nn(-c2ccccc2)c(N)c1C(O)(CC(=O)C(F)(F)F)C(F)(F)F (stereo not given) the results were T cruzi repl -12, Mdm2-MdmX inh -22, L major viab -6 and SKKanGAS inh -7.

Assay outcomes: PubChem, several laboratories
